Rows were chosen to be rich in hits. Some 1.8% of all compounds tested hit in one or more screens of this group.
GalR3 antagonist: antagonists of human GalR3 | O60755 | HEK293 GalR3-CNG cAMP membrane potential fluorescence; galR3 body fused to GalR1 C-terminus | inhibition, % at 3 µM | 0.44% of 360,000 active | AID 651719;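 active means inhibition above the screen-wide average plus 3 SD, cut at about 13% in these data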;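 further: forskolin and galanin both at EC90 stimulate the cells; cAMP rise reported by CNG channel membrane potential dye signal; 0% = forskolin plus galanin with DMSO and 100% = forskolin alone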
PG9 binder: binds the HIV-1 gp120 antibody PG9 | inhibition, % at 6.7 µM | TR-FRET gp120-PG9 antibody binding | AID 624416 | 0.43% of 360,000 active; in the data active means inhibition above about 8.5%
NR2E3 ag-1: activates human NR2E3 receptor | Q9Y5X4 | CHO-S Gal4-NCOR/VP16-NR2E3 two-hybrid, luciferase | inhibition of corepressor binding, % at 3.98 µM | 0.35% of 360,000 active;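 active means inhibition above the mean of all tested compounds plus 3 SD, cut at about 70% in these data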;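 further: 0% = DMSO with NR2E3 transfected cells and 100% = cells lacking NR2E3 construct; higher means lower luciferase signal from less NR2E3 corepressor binding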
Rev-erbA mod: modulators of human Rev-erb alpha DNA binding. activity, % at 10 µM. 0.79% of 370,000 active. AID 1259318. Rev-erbα–FITC-DNA binding, fluorescence polarization, 90 min;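 active means activity above about 14%, limit read from the data; passing the limit was not always enough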;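 further: 0% = DMSO wells with 35 nM protein and 100% = DMSO wells with 750 nM protein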
Target sequence (P20393 whole entry, looked up): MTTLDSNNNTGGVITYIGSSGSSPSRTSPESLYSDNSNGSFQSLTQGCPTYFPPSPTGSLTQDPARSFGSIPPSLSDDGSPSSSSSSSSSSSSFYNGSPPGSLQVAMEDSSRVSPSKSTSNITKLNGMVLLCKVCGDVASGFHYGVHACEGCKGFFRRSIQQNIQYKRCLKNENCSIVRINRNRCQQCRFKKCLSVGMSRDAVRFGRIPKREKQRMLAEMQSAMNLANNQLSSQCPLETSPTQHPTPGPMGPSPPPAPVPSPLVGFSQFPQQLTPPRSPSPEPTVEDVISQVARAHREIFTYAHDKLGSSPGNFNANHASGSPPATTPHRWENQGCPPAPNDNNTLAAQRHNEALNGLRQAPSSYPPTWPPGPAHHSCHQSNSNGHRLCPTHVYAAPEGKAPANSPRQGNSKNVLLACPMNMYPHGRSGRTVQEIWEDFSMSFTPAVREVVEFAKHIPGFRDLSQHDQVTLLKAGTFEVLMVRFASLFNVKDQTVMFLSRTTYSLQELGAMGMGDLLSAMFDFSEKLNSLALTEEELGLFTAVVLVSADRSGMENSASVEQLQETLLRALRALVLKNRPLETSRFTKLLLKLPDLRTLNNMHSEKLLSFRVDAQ
NR2E3 ag-2: agonists of human nuclear receptor NR2E3; inhibition of corepressor binding, % at 4.78 µM; 0.12% of 320,000 active; GST-NR2E3/biotin-RetCOR TR-FRET, 1536-well;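 active means percent inhibition above the cutoff of mean plus 3 SD of all tested compounds, set per screening campaign, cut at about 20% in these data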;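 further: 0% = DMSO wells and 100% = biotin wells as full block of FRET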
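Format: 1536-well format; test system: GST-NR2E3 and biotin-RetCOR proteins; read-out basis: percent inhibition of TR-FRET ratio; timing: 5 h incubation at 4 °C; detection: time-resolved FRET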
NR2E3 ag conf: confirmation of human NR2E3 agonists; shares compounds with NR2E3 ag-1; 51% of 2,300 active; inhibition, % at 3.98 µM; CHO-S mammalian two-hybrid NR2E3-NCOR, luciferase luminescence; AID 624378;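 active means average inhibition above a cutoff equal to the mean inhibition of all tested compounds plus one SD, cut at about 70% in these data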;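 further: 0% = DMSO in NR2E3 cells and 100% = DMSO in cells lacking NR2E3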
VP16 counter: counter-screen for NR2E3 agonists: GAL4-VP16 reporter inhibitors; shares compounds with NR2E3 ag-1; CHO-S GAL4-VP16 luciferase reporter, luminescence; inhibition, % at 3.98 µM; 29% of 2,300 active; AID 624379;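 active means mean inhibition above a cutoff equal to the average over all tested compounds plus one standard deviation, cut at about 70% in these data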;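 further: luciferase from a UAS reporter driven by GAL4-VP16 transactivation; 0% = DMSO with VP16-transfected cells and 100% = DMSO with cells lacking VP16; higher means less reporter light so more repression of VP16 activity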
* = called active by the depositor; · = not tested or not shown.

SMILES	GalR3 antagonist	PG9 binder	NR2E3 ag-1	Rev-erbA mod	NR2E3 ag-2	NR2E3 ag conf	VP16 counter
CC(=NNC(=S)N1CCC1)c1ccccn1	-1.2	-3.0	75.3*	-0.3	·	-2.1	3.5
O=C(c1cc(F)cc(F)c1)N1CCCC(c2nc(-c3cccs3)no2)C1 (centres undefined)	·	·	·	-3.7	·	·	·
Cc1cccc(Cn2cc(CN3CC(N4CCN(CCOC(=O)c5cc6ccccc6o5)CC4)CS3(=O)=O)nn2)c1 (centres undefined)	·	·	·	0.8	·	·	·
N#Cc1c(NC(=O)CSc2nc(N)cc(=O)[nH]2)sc2c1CCCCCC2	0.9	-2.2	69.5	2.0	-0.3	35.5	45.0
O=C(CSc1ncnc2ccccc12)Nc1ccc2c(c1)OCO2	3.0	0.2	-14.3	-0.1	3.9	·	·
COc1ccc(C(C)=O)cc1CC1(C)C(=O)Nc2ccc(-c3ccccc3OC)cc21 (centres undefined)	-8.6	-0.3	1.2	0.6	·	·	·
CCN(CC)c1ccc(/C=N/NC(=O)c2cccc(S(=O)(=O)N3CCOCC3)c2)cc1	-4.3	-6.8	-3.2	-2.1	3.1	·	·
CC[C@H]1CN2CCc3cc(OC)c(OC)cc3C2C[C@@H]1C[C@H]1NCCc2cc(OC)c(OC)cc21 (some centres undefined)	·	-1.1	104.0*	-0.8	4.0	97.6*	97.7*
Cc1ccc(-n2nc3c(=O)n(CC(=O)NC(C)CCc4ccccc4)nc(C)c3c2C)cc1 (centres undefined)	·	·	55.0	·	1.2	52.0	65.3
CC(=NNC(=S)Nc1cccc(Cl)c1)c1ccccn1	-2.7	0.3	95.4*	2.4	·	-64.6	-14.8
CCOC(=O)CSc1nc2cc3c(cc2cc1CC)OCCO3	-4.8	2.7	3.2	10.7	3.0	·	·
O=[N+]([O-])c1cc(Cl)c(O)c2ncccc12	-8.4	0.2	102.9*	4.6	·	99.0*	71.2*
COc1ccc(C(=O)c2c(C(F)(F)F)oc3c2C(=O)c2ccccc2C3=O)cc1OC	-3.0	0.9	88.6*	2.8	5.5	99.8*	54.4
CC(C(=O)N1CCN(c2ccc(Cl)cc2)CC1)c1ncc(C(F)(F)F)cc1Cl (centres undefined)	-10.0	0.1	80.7*	-2.5	9.7	76.0*	51.5
Cc1ccc(S(=O)(=O)N2CCN(c3ncnc4sccc34)CC2)cc1	-4.4	0.7	103.4*	0.6	-0.2	93.8*	82.7*
CCCCN(C)c1c(C)nc2ccc(C(=O)NCCOc3ccc(OC)cc3)cn12	·	·	48.7	·	·	94.2*	68.5
N#C[C@H](N)[C@H]1O[C@@H](n2ccc(=O)[nH]c2=O)[C@H](O)[C@@H]1O	1.5	-1.5	·	-4.0	·	·	·
CC(=O)NC1CCCc2c1cnn2-c1ccc(C(C)(C)C)cc1 (centres undefined)	-4.8	-0.1	5.6	0.9	-0.8	·	·
CCc1ccc(NC(=O)c2ccc(F)c(S(=O)(=O)NCC3COc4ccccc4O3)c2)cc1 (centres undefined)	-2.8	-2.3	56.8	3.1	-0.6	55.3	46.2
CCCCn1c(=O)[nH]c(=O)c2c1nc(-c1ccccc1F)n2Cc1ccccc1	-4.0	1.3	-23.4	4.4	-4.5	·	·
COc1ccc(N2C(=O)C3CCCN3C2c2cccc(OC)c2OC)cc1 (centres undefined)	4.3	0.8	-20.2	-4.3	-0.2	·	·
CS(=O)(=O)c1ccccc1C(=O)N1CCN(S(=O)(=O)c2ccc(C3CCCCC3)cc2)CC1	-3.4	0.7	49.3	-4.2	·	33.3	37.5
Cc1ccc(C(=O)NC2CCCCN(C(C)C)C2=O)cc1 (centres undefined)	·	·	·	10.9	·	·	·
CC1CCN(c2ccc(S(=O)(=O)N3CCC(C)CC3)cc2N)CC1	8.9	0.1	100.0*	-10.7	-0.8	87.4*	72.1*
O=c1c(Br)ccc(Br)cc1Br	6.3	-0.2	70.9*	1.5	·	99.7*	45.9
SMILES	GalR3 antagonist	PG9 binder	NR2E3 ag-1	Rev-erbA mod	NR2E3 ag-2	NR2E3 ag conf	VP16 counter
COC(=O)N1CCCC1c1cccc2[nH]cc(C)c12 (centres undefined)	·	·	·	-0.3	·	·	·
CCOC(=O)c1nn(-c2ccccc2)c(=O)cc1SC(C)C	-6.0	0.8	-3.9	-1.2	0.8	·	·
CN=C1S/C(=C/c2cc(C)n(-c3ccc(Cl)cc3F)c2C)C(=O)N1C	·	·	·	0.4	·	·	·
COc1ccc(-c2[nH]c(-c3ccc(C)cc3)nc2SCC(=O)Nc2nccs2)cc1	1.3	-0.6	-9.1	4.5	-0.1	·	·
COc1ccc(N2CCN(c3ncnc4c3[nH]c3ccccc34)CC2)cc1	-5.2	-3.0	76.9*	1.5	-1.1	95.0*	81.0*
CCCCCCCCNc1ncnc2[nH]ncc12	-5.3	-1.7	73.1*	0.8	·	84.1*	72.7*
O=C(O)Cc1csc(-c2ccccc2)n1	1.7	-1.4	7.8	-3.8	6.3	·	·
CC(=NNC(=S)SCc1ccccc1)c1ccccn1	2.1	-2.8	65.4	4.1	·	11.0	28.5
C[C@H]1C(=O)CC[C@@]23CCCN2C(=O)CCC[C@@H]13	·	·	·	1.1	·	·	·
Cc1cc(N2CCN(C(=O)c3cccs3)CC2)c(F)cc1[N+](=O)[O-]	-7.7	-0.6	79.0*	-3.4	3.0	82.3*	65.9
C=CCN(CC#Cc1ccccc1)CC1CC1	·	·	·	2.1	·	·	·
CCOC(=O)c1sc(NC(=O)c2ccc(S(=O)(=O)N3CCCCC3)cc2)nc1-c1ccccc1	-2.7	1.3	11.3	15.6	4.6	·	·
CC(Oc1ccc(Br)cc1)c1nc2c3ccccc3nc(=S)n2[nH]1 (centres undefined)	-6.1	-2.1	82.8*	8.4	-1.3	89.0*	41.0
Cc1ccc(S(=O)(=O)N2[C@@H](c3ccc(F)cc3)C(C(=O)O)=CC[C@H]2c2ccc(C(C)C)cc2)cc1	-2.6	2.0	72.9*	-5.0	1.8	29.6	49.6
COc1ccc(CNC(=S)N/N=C(\C)c2ccc(OC)cc2)cc1	-6.0	-1.5	50.9	3.2	1.2	-14.4	-12.2
Cc1ccc(Cc2cnc(NC(=O)c3ccco3)s2)cc1	-8.0	0.0	-157.9	-0.7	1.4	·	·
CN(Cc1nccs1)C(=O)c1cc(COc2cccc3cnccc23)on1	12.3	0.1	94.0*	4.5	-1.6	80.9*	75.5*
CC(C)OC(=O)C(=O)NNc1ccccc1	-3.8	-4.8	54.3	0.6	-2.0	28.5	-0.1
C[C@H]1CC2C([C@@H](O)C[C@@]3(C)C2CC[C@]3(O)C(=O)COC(=O)CCC(=O)O)[C@@]2(C)C=CC(=O)C=C12 (some centres undefined)	·	·	·	-0.7	·	·	·
O=C(Cc1ccc(Cl)cc1)NC(=S)Nc1ccccc1N1CCOCC1	-10.9	-1.0	6.7	-0.8	0.5	·	·
Cc1cc(N2CCC(C)CC2)nc(-n2nc(C)cc2C)n1	4.2	-1.6	94.0*	1.4	2.3	-2.2	10.8
Clc1ccc2c(NCc3ccccc3)ccnc2c1	-8.9	-0.2	68.7	3.9	2.9	44.2	60.5
CCOc1ccc(-n2c(SCC(=O)Nc3cccc4ccccc34)nnc2-c2ccco2)cc1	·	·	·	-3.2	·	·	·
CCn1c(=O)c(C(=O)Nc2ccccc2)c(O)c2ccccc21	-6.1	-2.0	12.0	8.5	-1.2	·	·
Nc1[nH]c(C(=O)c2ccccc2)c(-c2ccc(Cl)cc2)c1C(=O)NCCC1=CCCCC1	·	·	·	-7.7	·	·	·
